Legend:
[1] = molecular target: Cell division cycle 7-related protein kinase (Homo sapiens, UniProt O00311); experiment: Inhibition of human Cdc7 assessed as inhibition of rate of phosphorylation of Mcm2 protein
A2780 [2] = experiment: Antiproliferative activity against human A2780 cells after 72 hrs by luciferase based assay; assay type: functional, cell-based
[3] = molecular target: Cyclin-dependent kinase 9 (Homo sapiens, UniProt P50750); experiment: Inhibition of CDK9
[4] = Apparent permeability by PAMPA method; assay type: ADME; conditions: read-out: permeability
MCF7 = experiment: Antiproliferative activity against human MCF7 cells after 72 hrs by luciferase based assay; assay type: functional, cell-based; conditions: MCF7, 72 h
COLO 205 = experiment: Antiproliferative activity against human COLO205 cells after 72 hrs by luciferase based assay; assay type: functional, cell-based; conditions: COLO 205, 72 h
[5] = Antiproliferative activity against human […] cells after 72 hrs by luciferase based assay; assay type: functional, cell-based
Method in brief: (§1)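 Cells seeded at 2500–5000/well in complete medium (RPMI1640, McCoy's or DMEM with 10% FCS, by line); compound added after 24 h, 72 h at 37 °C, 5% CO2.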

HT-29 = experiment: Antiproliferative activity against human HT-29 cells after 72 hrs by luciferase based assay; assay type: functional, cell-based; conditions: HT-29, 72 h; method in brief: as §1
L-363 = experiment: Antiproliferative activity against human L363 cells after 72 hrs by luciferase based assay; assay type: functional, cell-based; conditions: L-363, 72 h; method in brief: as §1
[6] = Antiproliferative activity against human SW403 cells after 72 hrs by luciferase based assay; assay type: functional, cell-based; conditions: SW-403, 72 h; method in brief: as §1
SW48 = experiment: Antiproliferative activity against human SW48 cells after 72 hrs by luciferase based assay; assay type: functional, cell-based; conditions: SW48, 72 h; method in brief: as §1
[7] = Antiproliferative activity against human NCI-H929 cells after 72 hrs by luciferase based assay; assay type: functional, cell-based; conditions: NCI-H929, 72 h; method in brief: as §1
OPM-2 = experiment: Antiproliferative activity against human OPM2 cells after 72 hrs by luciferase based assay; assay type: functional, cell-based; conditions: OPM-2, 72 h; method in brief: as §1
NHDF = experiment: Antiproliferative activity against human NHDF cells after 72 hrs by luciferase based assay; assay type: cell-based
A2780 [8] = experiment: Antitumor activity against human A2780 cells xenografted in CDI nu/nu mouse assessed as tumor growth inhibition at 60 mg/kg, po administered for 10 days; assay type: functional; conditions: A2780, 240 h, read-out: TGI
Rattus norvegicus = experiment: Antitumor activity against DMBA-induced mammary carcinoma in CD OFA rat assessed as duration of tumor stabilization maintenance at 20 mg/kg, po administered for 10 days; assay type: functional
Method in brief: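 DMBA tumors induced in female CD OFA rats by single intragastric 20 mg DMBA in sesame oil; after about 50 days, rats with a mammary tumor of at least 1 cm given 20 mg/kg orally twice daily for 10 days in glucose solution, or vehicle; 10 per group; tumor volume by Vernier calipers.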

[9] = Solubility in pH 7.0 buffer
[10] = Metabolic stability in human hepatocytes expressing CYP3A4 assessed as drug remaining after 1 hr; assay type: ADME, cell-based, Hepatocyte; conditions: read-out: Stability
[11] = Cmax in nu/nu mouse at 10 mg/kg, iv administered as single dose; assay type: ADME, organism-based; design: dose 10 mg/kg, route intravenous; conditions: in vivo
Method in brief: (§2)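 Single iv or oral dose in 5% dextrose to overnight-fasted animals. Nu/Nu mice: males, 3 per route, saphenous bleeds to 24 h. Han-Wistar rats: males, 3 per route, jugular bleeds to 24 h. Beagle dogs: 2 per sex, iv and po crossover 2 weeks apart, jugular bleeds to 48 h. Plasma by LC/MS/MS; noncompartmental parameters, AUC by linear trapezoid with extrapolation.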

[12] = AUC (0 to infinity) in nu/nu mouse at 10 mg/kg, iv administered as single dose; assay type: ADME, organism-based; design: dose 10 mg/kg, route intravenous, time infinity; conditions: plasma; method in brief: as §2
[13] = Clearance in nu/nu mouse at 10 mg/kg, iv administered as single dose; assay type: ADME, organism-based; design: dose 10 mg/kg, route intravenous; conditions: in vivo; method in brief: as §2
[14] = Volume of distribution at steady state in nu/nu mouse at 10 mg/kg, iv administered as single dose; assay type: ADME, organism-based; design: dose 10 mg/kg, route intravenous; conditions: in vivo, read-out: Vdss
Method in brief: (§3)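 Overnight-fasted male Nu/Nu mice got a single 10 mg/kg dose in 5% dextrose, iv or po, three mice per route. Saphenous blood was drawn at 0.083 (iv) or 0.25 (po), 0.5, 1, 6 and 24 h. Plasma was assayed by LC/MS/MS and analysed noncompartmentally. Tmax is the observed peak time, Vss = CL·MRT, and F is the ratio of dose-normalized AUC∞ po/iv.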

[15] = Half life in nu/nu mouse at 10 mg/kg, iv administered as single dose; assay type: ADME, organism-based; design: dose 10 mg/kg, route intravenous; conditions: in vivo; method in brief: as §2
[16] = Cmax in nu/nu mouse at 10 mg/kg, po administered as single dose; assay type: ADME, organism-based; design: dose 10 mg/kg, route oral; conditions: in vivo; method in brief: as §2
[17] = Tmax in nu/nu mouse at 10 mg/kg, po administered as single dose; assay type: ADME, organism-based; design: dose 10 mg/kg, route oral; conditions: in vivo; method in brief: as §3
[18] = AUC (0 to infinity) in nu/nu mouse at 10 mg/kg, po administered as single dose; assay type: ADME, organism-based; design: time infinity, dose 10 mg/kg, route oral; conditions: plasma; method in brief: as §2
[19] = Half life in nu/nu mouse at 10 mg/kg, po administered as single dose; assay type: ADME, organism-based; design: dose 10 mg/kg, route oral; conditions: in vivo; method in brief: as §2
[20] = Oral bioavailability in nu/nu mouse at 10 mg/kg administered as single dose; assay type: ADME, organism-based; conditions: in vivo; method in brief: as §3
Hepatocyte = experiment: Metabolic stability in rat hepatocytes assessed as intrinsic clearance at 1 uM; assay type: cell-based; conditions: Liver

Cyclin-dependent kinase 9, sequence (P50750 whole entry): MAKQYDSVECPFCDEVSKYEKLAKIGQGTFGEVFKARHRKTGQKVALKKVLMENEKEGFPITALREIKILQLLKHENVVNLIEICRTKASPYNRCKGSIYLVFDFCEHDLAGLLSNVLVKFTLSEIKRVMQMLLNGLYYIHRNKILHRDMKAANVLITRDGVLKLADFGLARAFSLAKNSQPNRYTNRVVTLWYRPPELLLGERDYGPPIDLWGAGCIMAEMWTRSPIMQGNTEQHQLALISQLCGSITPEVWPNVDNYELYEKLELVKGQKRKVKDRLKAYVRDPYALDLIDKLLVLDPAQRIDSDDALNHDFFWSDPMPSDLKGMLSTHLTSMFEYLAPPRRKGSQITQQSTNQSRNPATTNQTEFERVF
Cell division cycle 7-related protein kinase, sequence (O00311 whole entry): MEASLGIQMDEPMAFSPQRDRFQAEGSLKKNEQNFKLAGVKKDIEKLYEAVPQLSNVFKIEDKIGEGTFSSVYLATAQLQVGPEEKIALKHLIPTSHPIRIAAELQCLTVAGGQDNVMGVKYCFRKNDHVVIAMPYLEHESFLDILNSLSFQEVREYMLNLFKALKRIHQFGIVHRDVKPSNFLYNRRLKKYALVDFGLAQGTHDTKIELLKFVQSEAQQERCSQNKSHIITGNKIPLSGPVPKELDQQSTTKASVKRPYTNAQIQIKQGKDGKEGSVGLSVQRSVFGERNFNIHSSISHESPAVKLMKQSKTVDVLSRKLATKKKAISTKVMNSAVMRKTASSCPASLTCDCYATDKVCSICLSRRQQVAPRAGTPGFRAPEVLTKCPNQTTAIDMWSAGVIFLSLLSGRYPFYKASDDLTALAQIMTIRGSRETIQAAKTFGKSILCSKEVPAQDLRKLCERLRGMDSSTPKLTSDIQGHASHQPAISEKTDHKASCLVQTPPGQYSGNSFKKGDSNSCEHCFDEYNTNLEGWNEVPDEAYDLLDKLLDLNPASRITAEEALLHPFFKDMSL

SMILES | IC50 [1] | IC50 (A2780 [2]; Homo sapiens, A2780, 72 h) | also measured
Nc1nccc(-c2cc3c([nH]2)C(CCOCc2ccccc2)CNC3=O)n1 (stereo not given) | 0.007 µM | 0.4 µM | 
Nc1nccc(-c2cc3c([nH]2)C(CCCO)CNC3=O)n1 (stereo not given) | 0.012 µM | 6 µM | 
O=C1N[C@@H](COCc2ccccc2)Cc2[nH]c(-c3ccncc3)cc21 | 0.044 µM | 4.8 µM | 
Nc1nccc(-c2cc3c([nH]2)CCNC3=O)n1 |  | 1.7 µM | IC50 [3]: 0.029 µM
O=C1NCCc2[nH]c(-c3ccncc3)cc21 |  | 1.1 µM | Papp [4]: 1.84 ×10⁻⁶ cm/s; IC50 (MCF7): 1.3 µM; IC50 (COLO 205): 1.5 µM; IC50 [5]: 1 µM; IC50 (HT-29): 5 µM; IC50 (L-363): 1.6 µM; IC50 [6]: 1 µM; IC50 (SW48): 1.2 µM; IC50 [7]: 1.8 µM; IC50 (OPM-2): 4.5 µM; IC50 (NHDF): 1.6 µM; inhibition in vivo at 60 mg/kg (A2780 [8]): 50%; Activity (Rattus norvegicus): 25 days
Nc1nccc(-c2cc3c([nH]2)C(c2ccccc2)CNC3=O)n1 (stereo not given) | 0.019 µM | 3 µM | 
Nc1nccc(-c2cc3c([nH]2)C[C@H](COCc2ccccc2)NC3=O)n1 | 0.052 µM | 3 µM | 
CC1Cc2[nH]c(-c3ccnc(N)n3)cc2C(=O)N1 (stereo not given) |  | 3.9 µM | 
CC(C)C1Cc2[nH]c(-c3ccnc(N)n3)cc2C(=O)N1 (stereo not given) | 0.012 µM | 1.3 µM | 
Nc1nccc(-c2cc3c([nH]2)C(CCCOCc2ccccc2)CNC3=O)n1 (stereo not given) | 0.024 µM | 2 µM | 
Nc1nccc(-c2cc3c([nH]2)C(CCC(F)(F)F)CNC3=O)n1 (stereo in doubt; 93-1) | 0.012 µM |  | IC50 [3]: 0.218 µM; IC50 (A2780 [2]; a2780): 1 µM
CC1CNC(=O)c2cc(-c3ccnc(N)n3)[nH]c21 (stereo not given) | 0.006 µM | 0.7 µM | 
Nc1nccc(-c2cc3c([nH]2)C(CCC(F)(F)F)CNC3=O)n1 (stereo in doubt; 93-2) |  |  | CL (mL.min-1.kg-1) (Hepatocyte): 8.33
CC1Cc2[nH]c(-c3ccncc3)cc2C(=O)N1 (stereo not given) | 0.013 µM | 2.4 µM | 

Further compounds by falling IC50 [1], results first:

IC50 [1] | IC50 (A2780 [2]; Homo sapiens, A2780, 72 h) | SMILES | also measured
0.006 µM | 0.9 µM | CC(C)C1Cc2[nH]c(-c3ccncc3)cc2C(=O)N1 (stereo not given) | 
0.006 µM | 0.2 µM | CCC1(CC)CNC(=O)c2cc(-c3ccncc3)[nH]c21 | 
0.005 µM | 0.4 µM | CCC1CNC(=O)c2cc(-c3ccnc(N)n3)[nH]c21 (stereo in doubt; 86-2) | IC50 [3]: 0.017 µM
0.005 µM | 0.2 µM | CCC1(CC)CNC(=O)c2cc(-c3ccnc(N)n3)[nH]c21 | 
0.004 µM |  | CCC1CNC(=O)c2cc(-c3ccnc(N)n3)[nH]c21 (stereo in doubt; 86-1) | IC50 [3]: 0.073 µM; solubility [9]: > 225 µM; remaining at 1 h [10]: 99%; Cmax [11]: 12.6 µM; AUC(0-inf) [12]: 4.9 µM·h; clearance [13]: 125 mL/min/kg; Vd [14]: 1.5 L/kg; half-life [15]: 12 min; Cmax [16]: 2.7 µM; Tmax [17]: 20.4 min; AUC(0-inf) [18]: 3.6 µM·h; half-life [19]: 78 min; bioavailability [20]: 74%
0.004 µM |  | CC(C)C1CNC(=O)c2cc(-c3ccnc(N)n3)[nH]c21 (stereo in doubt; 87) | IC50 (A2780 [2]; a2780): 0.4 µM
0.004 µM | 1.1 µM | Nc1nccc(-c2cc3c([nH]2)C(CCO)CNC3=O)n1 (stereo not given) | 
0.003 µM | 0.8 µM | CC(C)CC1Cc2[nH]c(-c3ccncc3)cc2C(=O)N1 (stereo not given) | 
0.002 µM | 0.6 µM | O=C1NCC(CCF)c2[nH]c(-c3ccncc3)cc21 (stereo not given) | 
